Measurements reported in ChEMBL document CHEMBL3272266, “Dibenzotropone- and dibenzosuberonecarboxylic acids with bronchodilator activity” (J Med Chem, 1979).
Activity calls are given as the source filed them. The rule behind the calls is not given here.

Experiments:
Cavia porcellus [1] = test: Bronchodilator activity in trachea and jugular vein cannulated guinea pig assessed as inhibition of histamine-induced response at 6.25 mg/kg, iv after 5 mins relative to control; assay type: functional
Outline: (§1)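 Cannulated guinea pigs given histamine phosphate 10 µg/kg iv in buffered saline. Test agent given 5 min later as the sodium salt in water via jugular cannula, one dose per animal, then histamine repeated 5 min after dosing. Percent inhibition = maximum pulmonary resistance after the agent versus before it.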

Cavia porcellus [2] = test: Toxicity in trachea and jugular vein cannulated histamine-induced guinea pig assessed as severe airway constriction at 25 mg/kg, iv; assay type: organism-based; design: dose 25 mg/kg, route intravenous; conditions: in vivo
Outline: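 Guinea pigs cannulated in the jugular vein dosed iv with the sodium salt in water. Animals showing severe airway constriction after dosing were recorded and received no histamine challenge.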

Cavia porcellus [3] = test: Bronchodilator activity in trachea and jugular vein cannulated guinea pig assessed as inhibition of histamine-induced response at 12.5 mg/kg, iv after 5 mins relative to control; assay type: functional; outline: as §1
Cavia porcellus [4] = test: Bronchodilator activity in trachea and jugular vein cannulated guinea pig assessed as inhibition of histamine-induced response at 25 mg/kg, iv after 5 mins relative to control; assay type: functional; outline: as §1
Cavia porcellus [5] = test: Bronchodilator activity in guinea pig assessed as protection against histamine aerosol-induced bronchoconstriction at 100 mg/kg, ip treated for 15 mins prior to histamine aerosol-challenge measured after 5 mins relative to control; assay type: functional; conditions: route intraperitoneal
Outline: (§2)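 Guinea pigs in groups of eight; a control group of eight is first confirmed to collapse. Compound given ip 15 min or orally 30 min before exposure to 0.04% aqueous histamine aerosol for 5 min. Percent protection = 100 × animals not collapsing during the 5-min exposure / total animals. Significance by chi-square with Yates correction against 66 control animals.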

[6] = Bronchodilator activity in guinea pig trachea assessed as relaxation of tracheal smooth muscle at 0.05 to 0.5 ug/ml after 15 mins relative to aminophylline; assay type: functional, Cavia porcellus
Outline: (§3)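 Guinea pig trachea cut into rings tied as a chain, in Krebs-Henseleit at 37 °C aerated with 5% CO2/95% O2, resting load 0.2–0.5 g, tone recorded isometrically after stabilization. Sodium salts in water, up to 5 µg/mL, 15-min exposure. Potency estimated against aminophylline by a three- or four-point assay from concentration–relaxation plots, one preparation per agent.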

Cavia porcellus [7] = organism: Cavia porcellus; test: (§4) Bronchodilator activity in guinea pig trachea assessed as relaxation of tracheal smooth muscle at 0.5 to 5 ug/ml after 15 mins relative to aminophylline; assay type: functional; outline: as §3
Cavia porcellus [8] = test: Bronchodilator activity in guinea pig assessed as protection against histamine aerosol-induced bronchoconstriction at 50 mg/kg, ip treated for 15 mins prior to histamine aerosol-challenge measured after 5 mins relative to control; assay type: functional; conditions: route intraperitoneal
[9] = Bronchodilator activity in guinea pig trachea assessed as relaxation of tracheal smooth muscle at 0.005 to 5 ug/ml after 15 mins relative to aminophylline; assay type: functional, Cavia porcellus; outline: as §3
Cavia porcellus [10] = test: Bronchodilator activity in guinea pig assessed as protection against histamine aerosol-induced bronchoconstriction at 90 mg/kg, ip treated for 15 mins prior to histamine aerosol-challenge measured after 5 mins relative to control; assay type: functional; conditions: route intraperitoneal; outline: as §2
[11] = as §4; assay type: functional, Cavia porcellus; outline: as §3
[12] = Bronchodilator activity in guinea pig trachea assessed as relaxation of tracheal smooth muscle at 0.125 to 0.5 ug/ml after 15 mins relative to aminophylline; assay type: functional, Cavia porcellus; outline: as §3
Cavia porcellus [13] = test: Bronchodilator activity in guinea pig assessed as protection against histamine aerosol-induced bronchoconstriction at 200 mg/kg, po treated for 30 mins prior to histamine aerosol-challenge measured after 5 mins; assay type: functional, organism-based; design: dose 200 mg/kg; outline: as §2
Cavia porcellus [14] = test: Bronchodilator activity in trachea and jugular vein cannulated guinea pig assessed as inhibition of histamine-induced response at 3.175 mg/kg, iv after 5 mins relative to control; assay type: functional; outline: as §1
Cavia porcellus [15] = test: Bronchodilator activity in guinea pig assessed as protection against histamine aerosol-induced bronchoconstriction at 90 mg/kg, po treated for 30 mins prior to histamine aerosol-challenge measured after 5 mins; assay type: functional, organism-based; design: dose 90 mg/kg; outline: as §2
Cavia porcellus [16] = test: Bronchodilator activity in guinea pig assessed as protection against histamine aerosol-induced bronchoconstriction at 75 mg/kg, ip treated for 15 mins prior to histamine aerosol-challenge measured after 5 mins relative to control; assay type: functional; conditions: route intraperitoneal

SMILES	Activity (Cavia porcellus [5])	also measured
O=C([O-])c1ccc2c(c1)CCc1ccc(Cl)cc1C2=O.[Na+]		inhibition in vivo at 6.25 mg/kg (Cavia porcellus [1]): 0%; Activity (Cavia porcellus [2]): Toxic; inhibition in vivo at 12.5 mg/kg (Cavia porcellus [3]): 24%
O=C(O)c1ccc2c(c1)CCc1c(Br)cccc1C2=O [listing 1 of 2 here]		inhibition in vivo at 6.25 mg/kg (Cavia porcellus [1]): 0%; inhibition in vivo at 25 mg/kg (Cavia porcellus [4]): 77%; inhibition in vivo at 12.5 mg/kg (Cavia porcellus [3]): 46%
CC(C)Oc1ccc2ccc3ccc(C(=O)O)cc3c(=O)c2c1	62.5%	
CC(C)c1ccc2c(c1)C(=O)c1cc(C(=O)O)ccc1CC2	25%	
O=C(O)c1ccc2c(c1)CCc1c(Cl)cc(Cl)cc1C2=O	50%	
O=C(O)c1ccc2ccc3ccc(C(=O)O)cc3c(=O)c2c1	25%	
O=C(O)c1ccc2c(c1)C(=O)c1cc(O)ccc1CC2	12.5%	
O=C(O)c1ccc2c(c1)CCc1ccccc1C2=O [listing 1 of 3 here]	62.5%	
O=C(O)c1ccc2c(c1)C(=O)c1cccc(Br)c1CC2	0%	
O=C(O)c1cccc2c(=O)c3ccccc3ccc12	12.5%	
O=C([O-])c1ccc2c(c1)C(=O)c1ccccc1CC2.[Na+]		fold change (FC) [6]: 7
O=C([O-])c1ccc2c(c1)CCc1c(Cl)cc(Cl)cc1C2=O.[Na+]		Activity (Cavia porcellus [2]): Toxic; inhibition in vivo at 12.5 mg/kg (Cavia porcellus [3]): 53%
O=C(O)c1ccc2c(c1)C(=O)c1cc(Cl)ccc1CC2	25%	
O=C(O)c1ccc2ccc3ccc(Br)cc3c(=O)c2c1	12.5%	
N#Cc1ccc2c(c1)C(=O)c1cc(C(=O)[O-])ccc1CC2.[Na+]		fold change (FC) [6]: 5
O=C(O)c1cccc2c1CCc1ccccc1C2=O	0%	
O=C(O)c1ccc2c(c1)CCc1ccc(Br)cc1C2=O	50%	
O=C(O)c1ccc2c(c1)C(=O)c1ccc(Br)cc1CC2	0%	
O=C(O)c1ccc2c(=O)c3cc(Cl)cc(Cl)c3ccc2c1	0%	
O=C(O)c1ccc2ccc3ccccc3c(=O)c2c1	62.5%	
N#Cc1ccc2c(c1)CCc1ccc(C(=O)O)cc1C2=O	12.5%	
COc1ccc2c(c1)CCc1cc(C(=O)O)ccc1C2=O [listing 1 of 2 here]	37.5%	

SMILES	Activity (Cavia porcellus [5])	also measured
O=C(O)c1ccc2c(c1)C(=O)c1cc(Br)ccc1CC2	62.5%	
O=C(O)c1ccc2c(c1)CCc1ccccc1C2=O [listing 2 of 3 here]		Activity (Cavia porcellus [7]): inactive
N#Cc1ccc2c(c1)C(=O)c1cc(C(=O)O)ccc1CC2	0%	
O=C(O)c1ccc2c(c1)CCc1ccc(Cl)cc1C2=O	0%	
O=C([O-])c1ccc2c(c1)CCc1c(Cl)cccc1C2=O.[Na+]		Activity (Cavia porcellus [2]): Toxic; inhibition in vivo at 12.5 mg/kg (Cavia porcellus [3]): 76%
CC(C)Oc1ccc2c(c1)C(=O)c1cc(C(=O)O)ccc1CC2		Activity (Cavia porcellus [8]): 0%
O=C(O)c1ccc2c(c1)CCc1c(Cl)cccc1C2=O [listing 1 of 2 here]	75%	
O=C(O)c1ccc2c(c1)CCc1ccccc1C2=O [listing 3 of 3 here]		inhibition in vivo at 25 mg/kg (Cavia porcellus [4]): 11%; inhibition in vivo at 12.5 mg/kg (Cavia porcellus [3]): 0%
O=C(O)c1ccc2c(c1)C(=O)c1ccc(Cl)cc1CC2	25%	
Cc1cccc2c1CCc1cc(C(=O)O)ccc1C2=O [listing 1 of 2 here]	87.5%	
O=C([O-])c1ccc2c(c1)C(=O)c1cc(Cl)ccc1CC2.[Na+]		fold change (FC) [9]: 25
CC(C)Oc1ccc2c(c1)C(=O)c1ccc(C(=O)O)cc1CC2	50%	
O=C(O)c1ccc2c(c1)CCc1c(Br)cccc1C2=O [listing 2 of 2 here]		Activity (Cavia porcellus [10]): 75%
O=C(O)c1ccc2c(=O)c3cccc(F)c3ccc2c1 [listing 1 of 2 here]		inhibition in vivo at 25 mg/kg (Cavia porcellus [4]): 43%; inhibition in vivo at 12.5 mg/kg (Cavia porcellus [3]): 22%
Cc1ccc2c(c1)CCc1cc(C(=O)[O-])ccc1C2=O.[Na+]		Activity (Cavia porcellus [2]): Toxic; inhibition in vivo at 12.5 mg/kg (Cavia porcellus [3]): 0%
Cc1cc(C)c2c(c1)C(=O)c1cc(C(=O)O)ccc1CC2	37.5%	
COc1ccc2c(c1)C(=O)c1cc(C(=O)O)ccc1CC2	50%	
Cc1ccc2c(c1)C(=O)c1ccc(C(=O)O)cc1CC2	62.5%	
Cc1ccc2c(c1)CCc1cc(C(=O)O)ccc1C2=O	12.5%	
O=C([O-])c1ccc2c(c1)CCc1ccc(Br)cc1C2=O.[Na+]		fold change (FC) [11]: 7
O=C(O)c1ccc2c(c1)CCc1cc(Br)ccc1C2=O	25%	
CC(=O)c1ccc2c(c1)C(=O)c1cc(C(=O)O)ccc1CC2	62.5%	

SMILES	Activity (Cavia porcellus [5])	also measured
CC(=O)c1ccc2ccc3ccc(C(=O)O)cc3c(=O)c2c1	37.5%	
COc1ccc2c(c1)C(=O)c1ccc(C(=O)O)cc1CC2 [listing 1 of 2 here]	50%	
O=C(O)c1cc2ccccc2c(=O)c2ccccc12	0%	
CC(C)c1ccc2c(c1)C(=O)c1ccc(C(=O)[O-])cc1CC2.[Na+]		fold change (FC) [12]: 10
O=C(O)c1ccc2ccc3ccc(Cl)cc3c(=O)c2c1	0%	
CC(C)Oc1ccc2c(c1)C(=O)c1cc(C(=O)[O-])ccc1CC2.[Na+]		fold change (FC) [6]: 0.5
O=C(O)c1ccc2c(c1)CCc1c(F)cccc1C2=O	75%	
O=C(O)c1ccc2c(c1)CCc1c(Cl)cccc1C2=O [listing 2 of 2 here]		Activity (Cavia porcellus [13]): inactive
O=C(O)c1ccc2c(=O)c3cccc(F)c3ccc2c1 [listing 2 of 2 here]	25%	
COc1ccc2c(c1)C(=O)c1ccc(C(=O)O)cc1CC2 [listing 2 of 2 here]		inhibition in vivo at 25 mg/kg (Cavia porcellus [4]): 68%; inhibition in vivo at 12.5 mg/kg (Cavia porcellus [3]): 13%
O=C(O)c1ccc2c(=O)c3cccc(Br)c3ccc2c1	25%	
O=C([O-])c1ccc2c(c1)C(=O)c1cc(Br)ccc1CC2.[Na+]		fold change (FC) [12]: 10; inhibition in vivo at 25 mg/kg (Cavia porcellus [4]): 61%; inhibition in vivo at 12.5 mg/kg (Cavia porcellus [3]): 0%
COc1ccc2c(c1)CCc1cc(C(=O)O)ccc1C2=O [listing 2 of 2 here]		inhibition in vivo at 25 mg/kg (Cavia porcellus [4]): 20%
Cc1cccc2c1CCc1cc(C(=O)O)ccc1C2=O [listing 2 of 2 here]		inhibition in vivo at 3.175 mg/kg (Cavia porcellus [14]): 0%; inhibition in vivo at 6.25 mg/kg (Cavia porcellus [1]): 0%; inhibition in vivo at 25 mg/kg (Cavia porcellus [4]): 0%; inhibition in vivo at 12.5 mg/kg (Cavia porcellus [3]): 0%
CC(=O)c1ccc2c(c1)C(=O)c1cc(C(=O)[O-])ccc1CC2.[Na+]		fold change (FC) [6]: <1
CC(C)c1ccc2c(c1)C(=O)c1cc(C(=O)[O-])ccc1CC2.[Na+]		fold change (FC) [11]: 5
O=C(O)c1ccc2c(c1)C(=O)c1ccccc1CC2	0%	
CC(=O)c1ccc2c(c1)C(=O)c1ccc(C(=O)O)cc1CC2	25%	
O=C(O)c1ccc2c(=O)c3ccccc3ccc2c1	0%	
CC(C)c1cccc2c1CCc1cc(C(=O)O)ccc1C2=O	25%	Activity (Cavia porcellus [15]): inactive
CC(C)c1ccc2c(c1)C(=O)c1ccc(C(=O)O)cc1CC2	62.5%	
Cn1c(=O)c2[nH]cnc2n(C)c1=O.Cn1c(=O)c2[nH]cnc2n(C)c1=O.NCCN [AMINOPHYLLINE]	75%	Activity (Cavia porcellus [16]): 50%; Activity (Cavia porcellus [8]): 25%
